Columns and labels:
[1] = target: T1, Catechol O-methyltransferase (Rattus norvegicus) (UniProt P22734); test: Evaluated for its ability to inactivate Catechol O-methyltransferase under anaerobic conditions, after 60 min at 37 degree. C; parameters: concentration or dose not given beside the values
T1 sequence (whole entry): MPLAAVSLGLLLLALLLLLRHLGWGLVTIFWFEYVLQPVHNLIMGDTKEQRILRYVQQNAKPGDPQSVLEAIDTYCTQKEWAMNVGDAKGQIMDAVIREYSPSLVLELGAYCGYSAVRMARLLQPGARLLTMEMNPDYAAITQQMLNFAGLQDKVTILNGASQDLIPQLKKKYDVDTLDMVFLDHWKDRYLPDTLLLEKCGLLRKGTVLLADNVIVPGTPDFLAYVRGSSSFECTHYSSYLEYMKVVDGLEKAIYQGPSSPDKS
Procedure, shortened: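 Anaerobic variant: preincubation (inhibitor 0.5 mM, MgCl2 1.20 mM, phosphate pH 7.60, purified rat liver COMT, 60 min, 37 °C) in sealed ampules under nitrogen, inhibitor stocks in deoxygenated water, samples withdrawn by syringe and assayed in ampules under nitrogen.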

[2] = target: T1, Catechol O-methyltransferase (Rattus norvegicus); test: (§1) Kinetic constants for the inactivation of Catechol O-methyltransferase by the compound
[3] = target: T2, Catechol O-methyltransferase (Rattus norvegicus, UniProt P22734); test: as §1
T2 sequence (P22734 whole entry): T1 sequence (whole entry)

[4] = target: T1, Catechol O-methyltransferase (Rattus norvegicus); test: Compound was evaluated for its ability to inactivate Catechol O-methyltransferase after dialysis
Procedure, shortened: (§2)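 Purified rat liver COMT preincubated 60 min at 37 °C with inhibitor (0.5 mM), MgCl2 1.20 mM, phosphate buffer pH 7.60. Residual activity relative to unpreincubated controls (dialyzed 24 h for post-dialysis line); duplicate means.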

[5] = target: T1, Catechol O-methyltransferase (Rattus norvegicus); test: Compound was evaluated for its ability to inactivate Catechol O-methyltransferase before dialysis; procedure, shortened: as §2
[6] = target: T1, Catechol O-methyltransferase (Rattus norvegicus); test: Evaluated for its ability to inactivate Catechol O-methyltransferase under aerobic conditions, after 60 min at 37 degree. C; parameters: concentration or dose not given beside the values
Procedure, shortened: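 Aerobic preincubation of purified rat liver COMT with inhibitor (0.5 mM), MgCl2 1.20 mM, phosphate buffer pH 7.60 for 60 min at 37 °C. Residual activity versus controls assayed directly after inhibitor addition; duplicate means.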

[7] = target: T1, Catechol O-methyltransferase (Rattus norvegicus); test: Kinetic constants for the inactivation of cCatechol O-methyltransferase by the compound

| SMILES | residual activity [1] [%] | K2 [2] [min⁻¹] | Ki [3] [mM] | residual activity [4] [c.p.m.] | residual activity [5] [c.p.m.] | residual activity [6] [%] | K2 [7] [min⁻¹] |
| --- | --- | --- | --- | --- | --- | --- | --- |
| Cc1c(O)c(O)c(C)c2[nH]ccc12 | 96 | 1.12 | 7.26 | 212 | 322 | 4.5 | – |
| Cc1c(O)c(O)cc2[nH]ccc12 | 81 | – | 15.2 | 351 | 396 | 0 | 0.47 |
| Cc1c(O)c(O)cc2cc[nH]c12 | 84 | 0.16 | 1.14 | 262 | 277 | 0 | – |
| Oc1cc2cc[nH]c2cc1O | 96 | 0.55 | 3.46 | 228 | 282 | 0 | – |
| NCCc1c[nH]c2cc(O)c(O)cc12 | 89 | 0.086 | 0.328 | 232 | 242 | 0 | – |

Reference: ChEMBL document CHEMBL1122205, “Catechol O-methyltransferase. 12. Affinity labeling the active site with the oxidation products of 5,6-dihydroxyindole” (J Med Chem, 1982)
